Measured values: PubChem BioAssay
Values joined by “and” are separate entries in the source; they are usually repeats but may differ in a detail not shown here. Identical values can stand only once. Active and inactive are the calls of the source.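 How the source made its calls, unless noted: active means Her2 level under about 52% in both replicate screens, with viability over 70% of control (limit read from the data); inconclusive means Her2 under the limit in one screen only, or viability under 70%; inactive means Her2 level above the set limit.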

Columns and labels:
[1] = reducers of endogenous Her2 protein level, primary screen, SKBR3 breast tumor cells, AlphaScreen, ATP viability (AID 461); conditions: 18-24 h, measured here: SKBR3 viability, ATP luminescence, at 10 µM;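 on Her2 level: lower value means less Her2 protein in the cells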;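 on viability: percent of carrier control wells set as 100% viability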
[2] = target: Receptor tyrosine-protein kinase erbB-2 (Homo sapiens) (UniProt P04626); experiment: as above; conditions: 18-24 h, at 10 µM, stronger effect = lower value
[3] = SK-BR-3 cell growth inhibitors, pilot screen, 24 h, human (AID 572;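 active means viability at or below 10% of carrier control in both of two separate runs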;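 further: compound exposure lasted between 18 and 24 h rather than exactly 24 h; 100% = carrier-treated control wells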); conditions: SK-BR-3 viability, CellTiter-Glo luminescence, at 10 µM, stronger effect = lower value
[4] = HUVEC growth inhibition – cell-based, human, primary screen (AID 575;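 active means viability at or below 30% in both replicate assays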;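 further: 100% = median of untreated cell wells with 0.1% DMSO on each plate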); conditions: HUVEC proliferation, CellTiter-Glo luminescence, 72 h; at 10 µM; stronger effect = lower value
In short: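 Test system: HUVEC primary cells. Quantity: 1250 endothelial cells in each well. Dosing: single-point 10 µM, DMSO 0.1% final. Incubation: 72 h treatment at 37 °C. Measured by: CTG luminescence. Control set: DMSO cell controls and MePR drug controls. Plate: collagen-coated 384-well format.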

[5] = growth inhibitors of H69AR lung tumor, primary screen, human, duplicate replicates (AID 580;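 active means viability at or under a set limit in both replicates, limit being median viability minus 3 SD, cut at about 48% in these data, passing the limit was not always enough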;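 further: 100% = mean luminescence of untreated wells and 0% = no signal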); conditions: H69AR lung tumor cells viability, ATP luminescence, 72 h; at 10 µM; stronger effect = lower value
[6] = reversal of MRP1-mediated doxorubicin resistance, pilot screen, H69AR cells, doxorubicin co-treatment (AID 601;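 active means viability loss from added drug above about 55%, and viability with drug at most 40%, in both replicates, limit read from the data, passing the limit was not always enough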); conditions: CellTiter-Glo, 72 h, at 10 µM; for differential viability (reversal): stronger effect = higher value
[7] = 384-well plate pilot, post-Golgi transport modulator project, inhibition of yeast transport mutant growth (AID 636; in the data active means inhibition above about 31%); conditions: absorbance 615 nm, about 18 h, stronger effect = higher value
[8] = growth suppression of yeast trafficking mutant, preliminary HTS, modulators of trafficking downstream of Golgi apparatus project, 1536-format plate, OD 615 nm (AID 637; in the data active means inhibition above about 30%); conditions: yeast transport mutant growth, absorbance 615 nm, 18 h; stronger effect = higher value
[9] = H69AR cells + 2 uM doxorubicin, measured here: viability with 2 uM doxorubicin, stronger effect = lower value
[10] = H69AR cells, compound alone cytotoxicity

Sequence of Receptor tyrosine-protein kinase erbB-2 (Homo sapiens) (P04626 whole entry, looked up): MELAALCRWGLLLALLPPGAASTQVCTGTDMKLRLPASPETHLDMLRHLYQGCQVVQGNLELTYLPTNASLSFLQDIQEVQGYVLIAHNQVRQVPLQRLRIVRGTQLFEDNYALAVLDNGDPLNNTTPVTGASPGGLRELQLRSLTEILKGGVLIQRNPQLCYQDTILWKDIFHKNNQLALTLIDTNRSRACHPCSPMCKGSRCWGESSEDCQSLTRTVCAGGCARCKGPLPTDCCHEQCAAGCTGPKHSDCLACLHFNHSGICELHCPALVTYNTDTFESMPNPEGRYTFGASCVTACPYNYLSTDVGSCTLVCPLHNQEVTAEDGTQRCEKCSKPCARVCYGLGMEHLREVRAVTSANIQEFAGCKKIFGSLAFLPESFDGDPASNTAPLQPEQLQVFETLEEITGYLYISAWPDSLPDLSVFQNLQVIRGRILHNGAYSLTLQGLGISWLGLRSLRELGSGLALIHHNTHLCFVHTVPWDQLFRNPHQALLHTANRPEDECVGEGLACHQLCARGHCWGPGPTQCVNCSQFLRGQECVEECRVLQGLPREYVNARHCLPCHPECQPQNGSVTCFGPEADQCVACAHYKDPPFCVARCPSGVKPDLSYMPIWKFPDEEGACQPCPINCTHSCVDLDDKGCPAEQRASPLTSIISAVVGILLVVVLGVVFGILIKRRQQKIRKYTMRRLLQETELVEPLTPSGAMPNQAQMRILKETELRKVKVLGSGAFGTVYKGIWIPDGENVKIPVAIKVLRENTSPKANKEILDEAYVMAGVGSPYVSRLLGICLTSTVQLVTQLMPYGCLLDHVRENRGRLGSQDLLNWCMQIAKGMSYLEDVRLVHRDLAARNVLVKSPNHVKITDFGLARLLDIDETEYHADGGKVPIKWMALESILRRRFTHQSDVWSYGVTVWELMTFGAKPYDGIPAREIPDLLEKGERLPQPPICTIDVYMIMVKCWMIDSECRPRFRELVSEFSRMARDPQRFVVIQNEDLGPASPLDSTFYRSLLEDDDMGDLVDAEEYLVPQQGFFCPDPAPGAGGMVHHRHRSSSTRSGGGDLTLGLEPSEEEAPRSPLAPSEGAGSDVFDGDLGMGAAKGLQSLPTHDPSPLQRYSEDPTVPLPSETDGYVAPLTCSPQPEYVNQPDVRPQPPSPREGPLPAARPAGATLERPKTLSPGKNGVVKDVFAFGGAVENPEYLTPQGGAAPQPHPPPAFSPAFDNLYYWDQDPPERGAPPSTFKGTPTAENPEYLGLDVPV

Compound	viability [1]	Her2 level [2]	viability [3]	viability [4]	viability [5]	differential viability (reversal) ([6]; H69AR cells + 2 uM doxorubicin)	viability [6, 9]	viability [6, 10]	inhibition [7]	inhibition [8]
CCCC(CCC)C(=O)OC1C[C@H]2CC[C@@H](C1)[N+]2(C)C (stereo not given in full)	112%	95.5% (inactive)	112% (inactive)	108% (inactive)	94% (inactive)	9.01% (inactive)	85%	94%	–	–
C[C@H]1C[C@@H]2[C@H]([C@@H](O)C[C@@]3(C)[C@H]2CC[C@]3(O)C(=O)CO)[C@@]2(C)C=CC(=O)C=C12	115%	115% (inactive)	115% (inactive)	93.8% (inactive)	88.1% (inactive)	9.38% (inactive)	78.7%	88.1%	–	–
NS(=O)(=O)c1cc2c(cc1C(F)(F)F)NC(Cc1ccccc1)NS2(=O)=O (stereo not given)	106%	114% (inactive)	106% (inactive)	83.9% (inactive)	88.9% (inactive)	-5.48% (inactive)	94.3%	88.9%	–	–
CC(C)CCNC(=O)[C@H](CC(C)C)NC(=O)[C@H]1O[C@@H]1C(=O)O	104%	112% (inactive)	104% (inactive)	95.9% (inactive)	100% (inactive)	5.67% (inactive)	94.5%	100%	–	–
Cc1csc2nc(CNC(=O)c3ccco3)cn12	86%	102% (inactive)	86% (inactive)	95.6% (inactive)	112% (inactive)	13.9% (inactive)	98.5%	112%	-1.2% (inactive)	-4.35% (inactive)
CCC1(c2ccccc2)C(=O)NCNC1=O	96.5%	102% (inactive)	96.5% (inactive)	116% (inactive)	102% (inactive)	16.5% (inactive)	85.7%	102%	–	–
O=S(=O)(c1cccs1)N1CCN(C/C=C/c2ccccc2)CC1	101%	91.5% (inactive)	101% (inactive)	83.3% (inactive)	82.9% (inactive)	1.57% (inactive)	81.4%	82.9%	-3.73% (inactive)	2.1% (inactive)
COc1cc2nc(N3CCN(C(=O)C4CCCO4)CC3)nc(N)c2cc1OC (stereo not given)	100%	99% (inactive)	100% (inactive)	98.5% (inactive)	91.6% (inactive)	-0.44% (inactive)	92%	91.6%	–	–
CN(C)CCOC(c1ccccc1)c1ccccc1 (tested in a mixture with another compound)	93.5%	106% (inactive)	93.5% (inactive)	98.9% (inactive)	103% (inactive)	19.3% (inactive)	83.7%	103%	–	–
CCOC(=O)CSc1nnc(NC(=O)c2cccc(S(=O)(=O)N3CCCCC3)c2)s1	94%	87.5% (inactive)	94% (inactive)	79.6% (inactive)	101% (inactive)	9.55% (inactive)	91.2%	101%	-3.03% (inactive)	-1.67% (inactive)
CCOC(=O)NC1(NCc2ccccc2)Oc2ccccc2O1	92.5%	101% (inactive)	92.5% (inactive)	58.5% (inactive)	36.8% (active)	-25% (inactive)	61.7%	36.8%	6.23% (inactive)	-8.69% (inactive)
Cc1nc2cc(Cl)ccc2n1CCO	101%	95.5% (inactive)	101% (inactive)	102% (inactive)	92% (inactive)	7.68% (inactive)	84.4%	92%	-9.86% (inactive)	0.32% (inactive)
c1ccc(CN(CC2=NCCN2)c2ccccc2)cc1	91.5% and 100%	114% (inactive) and 91.5% (inactive)	91.5% (inactive) and 100% (inactive)	94.1% (inactive) and 87.9% (inactive)	93.2% (inactive) and 96.6% (inactive)	6.63% (inactive) and -1.34% (inactive)	86.6% and 97.9%	93.2% and 96.6%	–	–
Cc1cccc2cc(CN(CCCO)C(=O)Nc3ccc(Cl)cc3)c(=O)[nH]c12	74%	69.5% (inactive)	74% (inactive)	67.9% (inactive)	77.1% (inactive)	5.85% (inactive)	71.2%	77.1%	-5.32% (inactive)	-1.43% (inactive)
O=C(NCCCn1ccnc1)c1cnn2c1NC(c1ccccc1)CC2C(F)(F)F (stereo not given)	93.5%	139% (inactive)	93.5% (inactive)	88.5% (inactive)	105% (inactive)	1.64% (inactive)	103%	105%	-0.26% (inactive)	-15% (inactive)
O=C(O)CCC(=O)Nc1ccc(S(=O)(=O)Nc2nccs2)cc1	122%	98.5% (inactive)	122% (inactive)	75.4% (inactive)	94.4% (inactive)	-2.46% (inactive)	96.9%	94.4%	–	–
CC(C)(S)[C@@H](N)C(=O)O	102%	93% (inactive)	102% (inactive)	106% (inactive)	110% (inactive)	15.4% (inactive)	94.3%	110%	–	–
